Data as given in ChEMBL document CHEMBL1154031, “Glycolipid ester-type heterodimers from Ipomoea tyrianthina and their pharmacological activity” (Bioorg Med Chem Lett, 2009).
Converted amounts (≈) assume the structure as drawn. The source made the active and inactive calls. No cut-off for these calls is given here.

Experiments:
Aorta [1] = test: Vasorelaxation activity in Wistar rat endothelium-intact thoracic aortic ring assessed as inhibition of noradrenaline-induced contraction; format: functional, tissue-based
Summary of the method: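 Thoracic aortic rings (3-5 mm) with endothelium intact, held at 3 g tension in Krebs solution at 37 °C, pH 7.4, gassed O2/CO2 19:1. Isometric tension recorded. Rings precontracted with noradrenaline 0.3 uM, then given cumulative concentrations. Relaxation taken from tone before and after addition. Vehicle and positive control run in parallel.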

Aorta [2] = test: Vasorelaxation activity in Wistar rat endothelium-removed thoracic aortic ring assessed as inhibition of noradrenaline-induced contraction; format: functional, tissue-based
Summary of the method: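 Endothelium removed from the rings, confirmed by absence of relaxation to carbachol 1 uM. Rings held at 3 g in oxygenated Krebs (37 °C, pH 7.4) and precontracted with noradrenaline 0.3 uM. Cumulative concentration-response curves recorded isometrically. Relaxation calculated by comparing tone before and after compound addition.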

Brain [3] = test: Increase in glutamic acid release in mouse cortical brain slice assessed per mg of protein at 20 ug/mL upto 180 seconds; format: functional
Summary of the method: (§1)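 Anterior cortex slices (250-300 um) cut by hand after decapitation, held at 4 °C in oxygenated modified Krebs-Ringer (pH 7.4) with amino-oxyacetic acid 10.0 uM, then 10 min in basal medium at 37 °C. Compound at a final 20.0 ug/mL; aliquots sampled at 0.5-3.0 min. GABA and glutamate measured by HPLC after O-phthaldialdehyde derivatization and expressed per mg slice protein. Untreated control; mean ± SEM, 3 independent experiments.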

Brain [4] = test: Increase in GABA release in mouse cortical brain slice at 20 ug/mL after 30 seconds; format: functional, tissue-based; summary of the method: as §1
[5] = system: Mycobacterium tuberculosis; test: Antimycobacterial activity against Mycobacterium tuberculosis by microplate blue alamar assay; format: functional
Summary of the method: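 Modified microplate Alamar Blue assay (MABA) against M. tuberculosis. Pure compounds tested over 100.00 to 3.13 µg/mL. Activity recorded as the minimal inhibitory concentration (MIC).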

Brain [6] = test: Increase in GABA release in mouse cortical brain slice at 20 ug/mL upto 180 seconds; format: functional, tissue-based; summary of the method: as §1

| SMILES | Emax (Aorta [1]) [%] | IC50 (Aorta [1]) [nM] | Activity (Aorta [2]) | Activity (Brain [3]) [pmol] | Activity (Brain [4]) | MIC [5] [µg/mL] | Activity (Brain [6]) |
| --- | --- | --- | --- | --- | --- | --- | --- |
| CCCCCC1CCCCCCCCCC(=O)O[C@@H]2[C@@H](O[C@@H]3O[C@@H](C)[C@H](OC(=O)CCCCCCCCC[C@@H](CCCCC)O[C@@H]4O[C@H](C)[C@@H](O)[C@H](O)[C@H]4O[C@@H]4O[C@H](CO)[C@@H](O)[C@H](O)[C@H]4O[C@@H]4O[C@@H](C)[C@H](O[C@@H]5O[C@H](C)[C@@H](OC(=O)C(C)CC)[C@H](O)[C@H]5O)C(O)C4OC(=O)C(C)C(C)O)[C@@H](O)[C@@H]3O)[C@H](C)O[C@@H](O[C@H]3[C@H](O[C@H]4[C@H](O1)O[C@H](C)[C@@H](O)[C@@H]4O)O[C@H](COC(=O)C(C)C(C)O)[C@@H](O)[C@@H]3O)[C@@H]2OC(=O)C(C)C(C)O (stereo partly drawn) [TYRIANTHIN A] | 81.8 | 240 | inactive | 100 | Active | 100 (≈ 47.7 µM) | Active |
| CCCCCC1CCCCCCCCCC(=O)O[C@@H]2[C@@H](O[C@@H]3O[C@@H](C)[C@H](OC(=O)CCCCCCCCC[C@@H](CCCCC)O[C@@H]4O[C@H](C)[C@@H](O)[C@H](O)[C@H]4O[C@@H]4O[C@H](CO)[C@@H](O)[C@H](O)[C@H]4O[C@@H]4O[C@@H](C)[C@H](O[C@@H]5O[C@H](C)[C@@H](O)[C@H](O)[C@H]5O)C(O)C4OC(=O)CCC)[C@@H](O)[C@@H]3O)[C@H](C)O[C@@H](O[C@H]3[C@H](O[C@H]4[C@H](O1)O[C@H](C)[C@@H](O)[C@@H]4O)O[C@H](COC(=O)C(C)C(C)O)[C@@H](O)[C@@H]3O)[C@@H]2OC(=O)C(C)C(C)O (stereo partly drawn) [TYRIANTHIN B] | – | 140 | inactive | 180 | Active | 100 (≈ 50.5 µM) | inactive |
